Legend:
[1] = target: Gonadotropin-releasing hormone receptor (Homo sapiens, UniProt P30968, Y290Q); assay: Displacement of [125I]-His5, D-Tyr6]GnRH from mutant GnRHR, GnRHR Y290Q
[2] = target: Gonadotropin-releasing hormone receptor (Homo sapiens, UniProt P30968, W291F); assay: Displacement of [125I]-His5, D-Tyr6]GnRH from mutant GnRHR, GnRHR W291F
[3] = target: Gonadotropin-releasing hormone receptor (Homo sapiens, UniProt P30968, D293K); assay: Displacement of [125I]-His5, D-Tyr6]GnRH from mutant GnRHR, GnRHR D293K
Method in brief: (§1)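 Human GnRH-R (wild type or site-directed point mutant) was transiently expressed in COS-7 cells by electroporation, with cells cultured 36-48 h before membranes were prepared. Membranes (5-20 µg per point) were incubated 2 h at room temperature with 0.3 nM tracer and varying competitor in HEPES pH 7.5, 150 mM NaCl, 0.1% BSA, then filtered and counted.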

[4] = target: Gonadotropin-releasing hormone receptor (Homo sapiens, UniProt P30968, D293N); assay: Displacement of [125I]-His5, D-Tyr6]GnRH from mutant GnRHR, GnRHR D293N; method in brief: as §1
[5] = target: Gonadotropin-releasing hormone receptor (Homo sapiens, UniProt P30968, L300A); assay: Displacement of [125I]-His5, D-Tyr6]GnRH from mutant GnRHR, GnRHR L300A; method in brief: as §1
[6] = target: Gonadotropin-releasing hormone receptor (Homo sapiens, UniProt P30968, L300K); assay: Displacement of [125I]-His5, D-Tyr6]GnRH from mutant GnRHR, GnRHR L300K; method in brief: as §1
[7] = target: Gonadotropin-releasing hormone receptor (Homo sapiens, UniProt P30968, D302A); assay: Displacement of [125I]-His5, D-Tyr6]GnRH from mutant GnRHR, GnRHR D302A; method in brief: as §1
[8] = target: Gonadotropin-releasing hormone receptor (Homo sapiens, UniProt P30968, D302N); assay: Displacement of [125I]-His5, D-Tyr6]GnRH from mutant GnRHR, GnRHR D302N; method in brief: as §1
[9] = target: Gonadotropin-releasing hormone receptor (Homo sapiens, UniProt P30968, D302Q); assay: Displacement of [125I]-His5, D-Tyr6]GnRH from mutant GnRHR, GnRHR D302Q; method in brief: as §1
[10] = target: Gonadotropin-releasing hormone receptor (Homo sapiens, UniProt P30968, N305D); assay: Displacement of [125I]-His5, D-Tyr6]GnRH from mutant GnRHR, GnRHR N305D; method in brief: as §1
[11] = target: Gonadotropin-releasing hormone receptor (Homo sapiens, UniProt P30968, F309L); assay: Displacement of [125I]-His5, D-Tyr6]GnRH from mutant GnRHR, GnRHR F309L; method in brief: as §1
[12] = target: Gonadotropin-releasing hormone receptor (Homo sapiens, UniProt P30968, F313L); assay: Displacement of [125I]-His5, D-Tyr6]GnRH from mutant GnRHR, GnRHR F313L; method in brief: as §1
[13] = target: Gonadotropin-releasing hormone receptor (Homo sapiens, UniProt P30968, W280F); assay: Displacement of [125I]-His5, D-Tyr6]GnRH from mutant GnRHR, GnRHR W280F
[14] = target: Gonadotropin-releasing hormone receptor (Homo sapiens, UniProt P30968, Y284L); assay: Displacement of [125I]-His5, D-Tyr6]GnRH from mutant GnRHR, GnRHR Y284L
[15] = target: Gonadotropin-releasing hormone receptor (Homo sapiens, UniProt P30968, M24I); assay: Displacement of [125I]-His5, D-Tyr6]GnRH from mutant GnRHR, GnRHR M24I; method in brief: as §1
[16] = target: Gonadotropin-releasing hormone receptor (Homo sapiens, UniProt P30968, N27A); assay: Displacement of [125I]-His5, D-Tyr6]GnRH from mutant GnRHR, GnRHR N27A; method in brief: as §1
[17] = target: Gonadotropin-releasing hormone receptor (Homo sapiens, UniProt P30968, K115Q); assay: Displacement of [125I]-His5, D-Tyr6]GnRH from mutant GnRHR, GnRHR K115Q; method in brief: as §1
[18] = target: Gonadotropin-releasing hormone receptor (Homo sapiens, UniProt P30968, S168I); assay: Displacement of [125I]-His5, D-Tyr6]GnRH from mutant GnRHR, GnRHR S168I
[19] = target: Gonadotropin-releasing hormone receptor (Homo sapiens, UniProt P30968, S186K); assay: Displacement of [125I]-His5, D-Tyr6]GnRH from mutant GnRHR, GnRHR S186K
[20] = target: Gonadotropin-releasing hormone receptor (Homo sapiens, UniProt P30968, Q189A); assay: Displacement of [125I]-His5, D-Tyr6]GnRH from mutant GnRHR, GnRHR Q189A; method in brief: as §1
[21] = target: Gonadotropin-releasing hormone receptor (Homo sapiens, UniProt P30968, Q189P); assay: Displacement of [125I]-His5, D-Tyr6]GnRH from mutant GnRHR, GnRHR Q189P
[22] = target: Gonadotropin-releasing hormone receptor (Homo sapiens, UniProt P30968, K191E); assay: Displacement of [125I]-His5, D-Tyr6]GnRH from mutant GnRHR, GnRHR K191E; method in brief: as §1
[23] = target: Gonadotropin-releasing hormone receptor (Homo sapiens, UniProt P30968, S203E); assay: Displacement of [125I]-His5, D-Tyr6]GnRH from mutant GnRHR, GnRHR S203E
[24] = target: Gonadotropin-releasing hormone receptor (Homo sapiens, UniProt P30968, S203Q); assay: Displacement of [125I]-His5, D-Tyr6]GnRH from mutant GnRHR, GnRHR S203Q
[25] = target: Gonadotropin-releasing hormone receptor (Homo sapiens, UniProt P30968, N27E); assay: Displacement of [125I]-His5, D-Tyr6]GnRH from mutant GnRHR, GnRHR N27E; method in brief: as §1
[26] = target: Gonadotropin-releasing hormone receptor (Homo sapiens, UniProt P30968, A50T); assay: Displacement of [125I]-His5, D-Tyr6]GnRH from mutant GnRHR, GnRHR A50T; method in brief: as §1
[27] = target: Gonadotropin-releasing hormone receptor (Homo sapiens, UniProt P30968, E111A); assay: Displacement of [125I]-His5, D-Tyr6]GnRH from mutant GnRHR, GnRHR E111A; method in brief: as §1
[28] = target: Gonadotropin-releasing hormone receptor (Homo sapiens, UniProt P30968, Q208D); assay: Displacement of [125I]-His5, D-Tyr6]GnRH from mutant GnRHR, GnRHR Q208D
[29] = target: Gonadotropin-releasing hormone receptor (Homo sapiens, UniProt P30968, Q208E); assay: Displacement of [125I]-His5, D-Tyr6]GnRH from mutant GnRHR, GnRHR Q208E
[30] = target: Gonadotropin-releasing hormone receptor (Homo sapiens, UniProt P30968, Y290F); assay: Displacement of [125I]-His5, D-Tyr6]GnRH from mutant GnRHR, GnRHR Y290F
Gonadotropin-releasing hormone receptor (Homo sapiens, UniProt P30968, Y290F), sequence (P30968 whole entry Y290F): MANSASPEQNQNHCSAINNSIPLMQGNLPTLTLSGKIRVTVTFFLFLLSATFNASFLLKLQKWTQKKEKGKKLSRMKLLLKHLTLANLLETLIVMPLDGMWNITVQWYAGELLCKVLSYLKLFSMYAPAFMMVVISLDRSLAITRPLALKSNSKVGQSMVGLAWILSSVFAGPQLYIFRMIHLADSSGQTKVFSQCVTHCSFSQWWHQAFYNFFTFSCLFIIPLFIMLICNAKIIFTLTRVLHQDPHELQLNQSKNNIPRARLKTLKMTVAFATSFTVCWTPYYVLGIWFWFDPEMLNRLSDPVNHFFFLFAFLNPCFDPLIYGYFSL

Gonadotropin-releasing hormone receptor (Homo sapiens, UniProt P30968, S203E), sequence (P30968 whole entry S203E): as the sequence (P30968 whole entry Y290F) above, with S203E, F290Y counted along it
Gonadotropin-releasing hormone receptor (Homo sapiens, UniProt P30968, Q208D), sequence (P30968 whole entry Q208D): as the sequence (P30968 whole entry Y290F) above, with Q208D, F290Y counted along it
Gonadotropin-releasing hormone receptor (Homo sapiens, UniProt P30968, Q189A), sequence (P30968 whole entry Q189A): as the sequence (P30968 whole entry Y290F) above, with Q189A, F290Y counted along it
Gonadotropin-releasing hormone receptor (Homo sapiens, UniProt P30968, Q189P), sequence (P30968 whole entry Q189P): as the sequence (P30968 whole entry Y290F) above, with Q189P, F290Y counted along it
Gonadotropin-releasing hormone receptor (Homo sapiens, UniProt P30968, D302A), sequence (P30968 whole entry D302A): as the sequence (P30968 whole entry Y290F) above, with F290Y, D302A counted along it
Gonadotropin-releasing hormone receptor (Homo sapiens, UniProt P30968, W280F), sequence (P30968 whole entry W280F): as the sequence (P30968 whole entry Y290F) above, with W280F, F290Y counted along it
Gonadotropin-releasing hormone receptor (Homo sapiens, UniProt P30968, N27E), sequence (P30968 whole entry N27E): as the sequence (P30968 whole entry Y290F) above, with N27E, F290Y counted along it
Gonadotropin-releasing hormone receptor (Homo sapiens, UniProt P30968, K191E), sequence (P30968 whole entry K191E): as the sequence (P30968 whole entry Y290F) above, with K191E, F290Y counted along it
Gonadotropin-releasing hormone receptor (Homo sapiens, UniProt P30968, Y290Q), sequence (P30968 whole entry Y290Q): as the sequence (P30968 whole entry Y290F) above, with F290Q counted along it
Gonadotropin-releasing hormone receptor (Homo sapiens, UniProt P30968, D302N), sequence (P30968 whole entry D302N): as the sequence (P30968 whole entry Y290F) above, with F290Y, D302N counted along it
Gonadotropin-releasing hormone receptor (Homo sapiens, UniProt P30968, M24I), sequence (P30968 whole entry M24I): as the sequence (P30968 whole entry Y290F) above, with M24I, F290Y counted along it
Gonadotropin-releasing hormone receptor (Homo sapiens, UniProt P30968, D293K), sequence (P30968 whole entry D293K): as the sequence (P30968 whole entry Y290F) above, with F290Y, D293K counted along it
Gonadotropin-releasing hormone receptor (Homo sapiens, UniProt P30968, N27A), sequence (P30968 whole entry N27A): as the sequence (P30968 whole entry Y290F) above, with N27A, F290Y counted along it

Row | Compound | IC50 [1] [nM] | IC50 [2] [nM] | IC50 [3] [nM] | IC50 [4] [nM] | IC50 [5] [nM] | IC50 [6] [nM] | IC50 [7] [nM] | IC50 [8] [nM] | IC50 [9] [nM] | IC50 [10] [nM] | IC50 [11] [nM] | IC50 [12] [nM] | IC50 [13] [nM] | IC50 [14] [nM] | IC50 [15] [nM] | IC50 [16] [nM] | IC50 [17] [nM] | IC50 [18] [nM] | IC50 [19] [nM] | IC50 [20] [nM] | further results
1 | COc1c(C)cc(-c2[nH]c3ccc(C(C)(C)C(=O)N(CC(C)C)CC(C)C)cc3c2[C@H](C)CNCCc2ccccc2)cc1C | 229 | 6.8 | 56.1 | 32.6 | 87.9 | 277 | 11 | 27.3 | 20.6 | 46.5 | 60.1 | 623 | 139 | 277 | 23.2 | 8.8 | 27 | 15.2 | 13.1 | 10 | IC50 [21]: 10.8 nM; IC50 [22]: 11 nM; IC50 [23]: 15.1 nM; IC50 [24]: 15.7 nM; IC50 [25]: 10.8 nM; IC50 [26]: 17.8 nM; IC50 [27]: 5.4 nM; IC50 [28]: 16.2 nM; IC50 [29]: 6 nM; IC50 [30]: 39.6 nM
2 | CC(C)C[C@H](NC(=O)[C@@H](Cc1ccc(O)cc1)NC(=O)[C@H](Cc1c[nH]cn1)NC(=O)[C@H](CO)NC(=O)[C@H](Cc1c[nH]c2ccccc12)NC(=O)[C@H](Cc1c[nH]cn1)NC(=O)[C@@H]1CCC(=O)N1)C(=O)N[C@@H](CCCN=C(N)N)C(=O)N1CCC[C@H]1C(=O)NCC(N)=O | 192 | 60.1 | 4.8 | 4.7 | 18.2 | 35.3 | 42.2 | 16.5 | 26.5 | 41.1 | 37.7 | 5.6 | 10.3 | 186 | 2.2 | 5.8 | 8.2 | 3.8 | 4.1 | 2.4 | IC50 [21]: 1.9 nM; IC50 [22]: 3.7 nM; IC50 [23]: 2.9 nM; IC50 [24]: 2.9 nM; IC50 [25]: 3.8 nM; IC50 [26]: 3.6 nM; IC50 [27]: 4.6 nM; IC50 [28]: 10.1 nM; IC50 [29]: 15 nM; IC50 [30]: 48.8 nM

From ChEMBL document CHEMBL1147748, “Overlapping, nonidentical binding sites of different classes of nonpeptide antagonists for the human gonadotropin-releasing hormone receptor” (J Med Chem, 2006)
